The values below come from ChEMBL document CHEMBL2412989, “Antiproliferative activity on human prostate carcinoma cell lines of new peptidomimetics containing the spiroazepinoindolinone scaffold” (Bioorg Med Chem, 2013).

Assay [1] has as its system DU-145. Kind of assay: Antiproliferative activity against human DU145 cells assessed as growth inhibition at 10^-9 M after 48 hrs by BrdU-incorporation assay relative to untreated cells. Type of assay: functional. As to conditions: DU-145, 48 h, read-out: GI. The method in brief:
(§1)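 DU145 prostate carcinoma cells (ATCC) kept in RPMI 1640/5% FBS. 5 × 10^4 cells/well seeded, 24 h at 37 °C, 5% CO2. Medium then replaced by RPMI 1640/5% charcoal-stripped FBS with compound. BrdU added 4 h before end of incubation. Fixed cells probed with Eu-conjugated anti-BrdU (0.5 µg/mL), time-resolved fluorescence read. Cell-free wells used as blank. Mean of ≥3 experiments, 8 replicates each, expressed vs untreated cells.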

Assay [2] concerns the target T1, Growth hormone secretagogue receptor type 1 (Homo sapiens, UniProt Q92847). In words: Induction of GHS-R1a-mediated ERK1/2 phosphorylation in human DU145 cells at 10^-9 to 10^-6 M after 10 mins by Western blot analysis. Type of assay: cell-based. As to conditions: DU-145. Summed up: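 DU145 cells serum-starved 16 h, then exposed to compound (10^-6 or 10^-9 M) for 10 min. Lysed in T-PER with protease inhibitors, protein by BCA. SDS-PAGE, nitrocellulose transfer, 5% milk/TBST block. Probed overnight at 4 °C with anti-pERK1/2 (1:150) and anti-ERK1/2 (1:1000), then peroxidase secondary 2 h RT. Mean ± SD of three independent experiments, one-way ANOVA.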
In general terms: In western blotting, separated proteins are transferred to a membrane and probed.

Assay [3] has as its system DU-145. Kind of assay: Antiproliferative activity against human DU145 cells assessed as growth inhibition at 10^-6 M after 48 hrs by BrdU-incorporation assay relative to untreated cells in presence of GHS-R1a antagonist D-Lys-GHRP-6. In kind it is functional, cell-based. The method in brief:
(§2)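 BrdU-incorporation proliferation assay in DU145 cells. Cells seeded at 5 × 10^4/well, 24 h, then switched to RPMI 1640/5% charcoal-stripped FBS containing compound together with GHS-R1a antagonist D-Lys3-GHRP-6 at 10^-6 M. BrdU pulse 4 h before end. Eu-anti-BrdU time-resolved fluorescence, blank from cell-free wells. Mean of ≥3 experiments in 8 replicates, relative to untreated cells.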

The test system of assay [4] is DU-145. In words: Antiproliferative activity against human DU145 cells assessed as growth inhibition at 10^-9 M after 48 hrs by BrdU-incorporation assay relative to untreated cells in presence of GHS-R1a antagonist D-Lys-GHRP-6. Type of assay: functional, cell-based. The method in brief:
as §2

Assay [5] deals with DU-145. In words: Antiproliferative activity against human DU145 cells assessed as growth inhibition at 10^-6 M after 48 hrs by BrdU-incorporation assay relative to untreated cells. In kind it is functional. As to conditions: DU-145, 48 h, read-out: GI. The method in brief:
as §1

Assay [6] is described as follows: Agonist activity at GHS-R1a in rat pituitary cells. In kind it is cell-based. As to conditions: Pituitary gland cell.
Assay [7] concerns the target T1, Growth hormone secretagogue receptor type 1. In words: Agonist activity at GHS-R1a (unknown origin).
Assay [8] has the same target. Kind of assay: Induction of GHS-R1a-mediated ERK1/2 phosphorylation in human DU145 cells at 10^-6 M after 10 mins by Western blot analysis in presence of D-Lys-GHRP-6. In kind it is cell-based. As to conditions: DU-145. The method in brief: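 Western blot of ERK1/2 phosphorylation in 16 h serum-starved DU145 cells. Cells pretreated 1 h with 10^-6 M D-Lys3-GHRP-6, then exposed 10 min to compound. pERK1/2 (1:150) and total ERK1/2 (1:1000) antibodies, overnight 4 °C, peroxidase secondary. Mean ± SD, three independent experiments, one-way ANOVA.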

What is called EC50 is the midpoint of the concentration-response curve. A low value points to an effect from little substance.

Each structure is given as a SMILES string. Active and inactive are the calls of the source. No cut-off for these calls is given here.

T1 sequence (Q92847 whole entry): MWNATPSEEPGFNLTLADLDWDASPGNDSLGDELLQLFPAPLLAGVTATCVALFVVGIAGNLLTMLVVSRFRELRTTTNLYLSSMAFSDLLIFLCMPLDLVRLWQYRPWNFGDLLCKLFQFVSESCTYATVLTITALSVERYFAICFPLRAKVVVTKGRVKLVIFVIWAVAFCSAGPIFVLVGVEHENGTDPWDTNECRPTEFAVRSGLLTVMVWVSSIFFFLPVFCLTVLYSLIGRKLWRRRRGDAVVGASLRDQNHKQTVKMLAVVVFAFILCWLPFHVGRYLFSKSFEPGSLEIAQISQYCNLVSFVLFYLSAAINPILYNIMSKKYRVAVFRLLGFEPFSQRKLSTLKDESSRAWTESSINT

`CCCCCCCC(=O)OC[C@H](NC(=O)CNC(=O)[C@@H](N)CCCNC(=N)N)C(=O)N[C@@H](CO)C(=O)N[C@@H](Cc1ccccc1)C(=O)N[C@@H](CC(C)C)C(=O)N[C@@H](CO)C(=O)N1CCC[C@H]1C(=O)N[C@@H](CCC(=O)O)C(=O)N[C@@H](Cc1cnc[nH]1)C(=O)N[C@@H](CCC(N)=O)C(=O)N[C@@H](CCCCN)C(=O)N[C@@H](C)C(=O)N[C@@H](CCC(N)=O)C(=O)N[C@@H](CCC(N)=O)C(=O)N[C@@H](CCCNC(=N)N)C(=O)N[C@@H](CCCCN)C(=O)N[C@@H](CCC(=O)O)C(=O)N[C@@H](CO)C(=O)N[C@@H](CCCCN)C(=O)N[C@@H](CCCCN)C(=O)N1CCC[C@H]1C(=O)N1CCC[C@H]1C(=O)N[C@@H](C)C(=O)N[C@@H](CCCCN)C(=O)N[C@@H](CC(C)C)C(=O)N[C@@H](CCC(N)=O)C(=O)N1CCC[C@H]1C(=O)O` [GHRELIN]: the inhibition of growth at 0.001 µM in the assay with DU-145 [1] is -38%. Also, in assay [2], the result was Active. Further, the “growth inhibition (GI)” value in the assay with DU-145 [3] and with DU-145 [4] was “inactive” each time. For the same compound, in the assay with DU-145 [5], the inhibition of growth at 1 µM was -25%.

Consider `CC(C)(N)C(=O)N[C@H](COCc1ccccc1)C(=O)N1CCC2(CC1)CN(S(C)(=O)=O)c1ccccc12` [IBUTAMOREN], for which the EC50 in assay [6] was 1.3 nM.

As to `CC(C)(N)C(=O)N[C@@H](Cc1c[nH]c2ccccc12)C(=O)N1CCC[C@]2(CC1)C(=O)Nc1ccccc12`, the inhibition of growth at 0.001 µM with DU-145 [1] is -10%. The inhibition of growth at 1 µM in the assay on DU-145 [5] is -15%.

In turn, `CC(C)(N)C(=O)N[C@H](Cc1c[nH]c2ccccc12)C(=O)N1CCC2(CC1)C[C@H](O)c1ccccc12` returned an EC50 in assay [7] of 0.6 nM.

Consider `CC(C)(N)C(=O)N[C@@H](Cc1c[nH]c2ccccc12)C(=O)N1CCC[C@@]2(CC1)C(=O)Nc1ccccc12`, for which the inhibition of growth at 0.001 µM in the assay with DU-145 [1] is -20%. Further, the result in assay [2] was Active. In addition, the “growth inhibition (GI)” value with DU-145 [3] and in the assay with DU-145 [4] was “inactive” throughout. Also, the inhibition of growth at 1 µM in the assay on DU-145 [5] is -27%. For the same compound, the outcome in assay [8] was inactive.

`CC(C)(N)C(=O)N[C@H](Cc1c[nH]c2ccccc12)C(=O)N1CCC[C@]2(CC1)C(=O)Nc1ccccc12`: the inhibition of growth at 0.001 µM in the assay with DU-145 [1] is -2.4%. In the assay with DU-145 [5], the inhibition of growth at 1 µM was 9.7%.

In the case of `CC(C)(N)C(=O)N[C@H](Cc1c[nH]c2ccccc12)C(=O)N1CCC[C@@]2(CC1)C(=O)Nc1ccccc12`, the inhibition of growth at 0.001 µM in the assay on DU-145 [1] was -4.8%. In addition, the inhibition of growth at 1 µM in the assay with DU-145 [5] was -5.5%.

With `CC(=O)NC(C)(C)C(=O)N[C@@H](Cc1c[nH]c2ccccc12)C(=O)N1CCC[C@@]2(CC1)C(=O)Nc1ccccc12`, the inhibition of growth at 0.001 µM in the assay with DU-145 [1] is 1.2%. Besides, the inhibition of growth at 1 µM in the assay with DU-145 [5] was determined as 2.1%.
